For orientation: IC50 means the point on the concentration scale where inhibition reaches its midpoint.

One series relates to HepG2. Briefly: Cytotoxicity against human HepG2 cells assessed as cell viability after 48 hrs by MTT assay. Type of series: functional, cell-based. Particulars: HepG2, 48 h. The procedure, abridged: (§1)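 Cells were trypsinized, seeded in 96-well plates at 2 × 10³ cells/well and grown for 24 h. Medium was then replaced with compound solutions (in DMSO, range from 0.1) for 48 h, and viability was read by MTT. Cancer lines were grown in RPMI 1640 + 10% FCS. IC50 from 3 independent experiments, each in triplicate.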
(Tetrazolium assays rely on reduction of a dye to a coloured formazan, in cell work by metabolically active cells.)

A further series concerns NCI-H460. The series is described as follows: Cytotoxicity against human NCI-H460 cells assessed as cell viability after 48 hrs by MTT assay. It counts as functional, cell-based. Particulars: NCI-H460, 48 h. The essentials: as §1
The test system of series [1] is MGC-803. Briefly: Cytotoxicity against human MGC803 cells assessed as cell viability after 48 hrs by MTT assay. It counts as functional, cell-based. Particulars: MGC-803, 48 h. The essentials: as §1
For a further series, the system named is A-375. The series is described as follows: Cytotoxicity against human A375 cells assessed as cell viability after 48 hrs by MTT assay. Type of series: functional, cell-based. Particulars: A-375, 48 h. The procedure, abridged:
as §1

In series [2] the test system is MGC-803. Briefly: Cell cycle arrest in human MGC803 cells assessed as accumulation at sub G1 phase at 1 uM after 48 hrs by propidium iodide staining-based FACS analysis relative to control. It counts as functional.
Series [3] concerns MGC-803. The series is described as follows: Cell cycle arrest in human MGC803 cells assessed as accumulation at G0/G1 phase at 1 uM after 48 hrs by propidium iodide staining-based FACS analysis relative to control. Type of series: functional. (In general: Flow cytometry measures light scatter and fluorescence of single cells or particles in a stream.)
Series [4] concerns MGC-803. Briefly: Cell cycle arrest in human MGC803 cells assessed as accumulation at S phase at 1 uM after 48 hrs by propidium iodide staining-based FACS analysis relative to control. Type of series: functional.
The test system of series [5] is MGC-803. The series is described as follows: Cell cycle arrest in human MGC803 cells assessed as accumulation at G2/M phase at 1 uM after 48 hrs by propidium iodide staining-based FACS analysis relative to control. Type of series: functional.
Series [6] has as its system MGC-803. The series is described as follows: Cell cycle arrest in human MGC803 cells assessed as accumulation at sub G1 phase at 10 uM after 48 hrs by propidium iodide staining-based FACS analysis relative to control. It counts as functional.
Series [7] has as its system MGC-803. Briefly: Cell cycle arrest in human MGC803 cells assessed as accumulation at G0/G1 phase at 10 uM after 48 hrs by propidium iodide staining-based FACS analysis relative to control. It counts as functional.
In series [8] the test system is MGC-803. Briefly: Cell cycle arrest in human MGC803 cells assessed as accumulation at S phase at 10 uM after 48 hrs by propidium iodide staining-based FACS analysis relative to control. It counts as functional.
Series [9] relates to MGC-803. Briefly: Cell cycle arrest in human MGC803 cells assessed as accumulation at G2/M phase at 10 uM after 48 hrs by propidium iodide staining-based FACS analysis relative to control. It counts as functional.
Series [10] relates to MGC-803. Briefly: Cytotoxicity against human MGC803 cells assessed as cell size at 1 uM after 48 hrs by FACS analysis relative to control. Type of series: functional. The essentials: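 Cells treated 48 h with DMSO or compound at […] as printed. Forward scatter (mean FSC-H) measured by FACS and given relative to control cells.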
Series [11] deals with MGC-803. Briefly: Induction of apoptosis in human MGC803 cells assessed as chromatin condensation at 1 to 10 uM after 48 hrs by Hoechst 33258 staining-based fluorescence confocal microscopic analysis. Type of series: functional, cell-based. The procedure, abridged:
(§2)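 MGC-803 cells grown on glass slides and treated 48 h. They were then washed in PBS, fixed in 4% paraformaldehyde and permeabilized with 1% Triton X-100. After four washes, Hoechst 33258 ([…] final) was added in the last wash to stain nuclei.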

The test system of series [12] is MGC-803. The series is described as follows: Induction of apoptosis in human MGC803 cells assessed as chromatin fragmentation at 1 to 10 uM after 48 hrs by Hoechst 33258 staining-based fluorescence confocal microscopic analysis. It counts as functional, cell-based. The essentials: as §2
Series [13] concerns Cellular tumor antigen p53 (Homo sapiens), P04637 [UNDEFINED MUTATION]. Briefly: Inhibition of P53 mutant in human MGC803 cells assessed as AIF release from mitochondria and translocation to nucleus at 1 to 10 uM after 48 hrs by immunostaining assay. It counts as cell-based. The settings on record: MGC-803. The essentials:
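MGC-803 cells on slides, 48 h after treatment, were washed in PBS and fixed in 4% paraformaldehyde. They were immunostained for AIF with primary antibody and a Cy3-conjugated secondary.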

For series [14], the system named is MGC-803. Briefly: Induction of apoptosis in human MGC803 cells assessed as caspase-3 activation at 5 uM after 24 hrs by FITC-DEVD-FMK probe-based flow cytometric analysis (reference value: 1.8%). Type of series: functional. The essentials: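 Treated and control MGC-803 cells (5 µM, 24 h) harvested at 1 × 10⁶ cells/mL in RPMI 1640 + 10% FCS. Incubated with FITC-DEVD-FMK for 1 h at 37 °C, 5% CO₂, then analysed by flow cytometry with 488 nm excitation. Given as percent change versus untreated control.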

Series [15] relates to Cellular tumor antigen p53 (Homo sapiens), P04637 [UNDEFINED MUTATION]. Briefly: Inhibition of P53 mutant in human MGC803 cells assessed as decrease in p21 expression at 1 to 10 uM after 24 hrs by Western blot analysis. Type of series: cell-based. Particulars: MGC-803. The procedure, abridged: (§3)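 MGC-803 cells, 3 × 10⁵ per well of a 6-well plate, exposed to compound for 24 h. Cells were washed in ice-cold PBS and lysed in sample buffer, then run on SDS-PAGE and transferred to nitrocellulose. Blots were probed with primary antibodies and […] anti-rabbit IgG and developed by ECL.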
Sequence of Cellular tumor antigen p53 (Homo sapiens), P04637 [UNDEFINED MUTATION] (P04637 whole entry, looked up, change not shown): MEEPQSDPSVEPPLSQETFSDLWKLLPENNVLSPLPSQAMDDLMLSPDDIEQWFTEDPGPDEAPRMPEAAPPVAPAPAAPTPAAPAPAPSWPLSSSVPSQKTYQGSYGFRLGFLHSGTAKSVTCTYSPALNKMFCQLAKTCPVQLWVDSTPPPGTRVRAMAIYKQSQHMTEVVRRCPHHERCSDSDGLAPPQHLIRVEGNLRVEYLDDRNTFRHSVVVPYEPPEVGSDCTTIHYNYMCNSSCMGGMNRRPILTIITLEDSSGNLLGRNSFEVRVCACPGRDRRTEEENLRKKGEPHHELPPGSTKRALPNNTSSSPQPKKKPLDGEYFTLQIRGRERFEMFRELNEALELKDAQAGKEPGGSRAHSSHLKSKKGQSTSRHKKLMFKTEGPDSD

The test system is the same in series [16]. The series is described as follows: Inhibition of P53 mutant phosphorylation at s392 in human MGC803 cells at 1 to 10 uM after 24 hrs by Western blot analysis. Type of series: cell-based. The settings on record: MGC-803. The procedure, abridged:
as §3
(Immunoblotting shows a protein as a band on a membrane.)

Series [17] has the same test system. Briefly: Inhibition of P53 mutant acetylation at k373 in human MGC803 cells at 1 to 10 uM after 24 hrs by Western blot analysis. The settings on record: MGC-803. It counts as cell-based. The procedure, abridged: as §3
Series [18] is described as follows: Cytotoxicity against human WI38 cells expressing wild type p53 assessed as cell viability at 1 to 10 uM after 48 hrs by MTT assay. Type of series: cell-based. Particulars: wi-38, 48 h. The essentials:
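WI-38 normal lung fibroblasts, grown in DMEM + 10% FCS, seeded at 2 × 10³ cells/well in 96-well plates for 24 h. Then exposed to compound (in DMSO) for 48 h, with viability by MTT.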

Series [19] relates to Cellular tumor antigen p53 (Homo sapiens), P04637 [UNDEFINED MUTATION]. The series is described as follows: Inhibition of P53 mutant in human MGC803 cells assessed as upregulation of Bim expression at 1 to 10 uM after 24 hrs by Western blot analysis. The settings on record: MGC-803. It counts as cell-based.
The test system is the same in series [20]. Briefly: Inhibition of P53 mutant in human MGC803 cells assessed as downregulation of Bcl-2 expression at 1 to 10 uM after 24 hrs by Western blot analysis. The settings on record: MGC-803. Type of series: cell-based.
For series [21] the test system is unchanged. The series is described as follows: Inhibition of P53 mutant in human MGC803 cells assessed as change in BAX expression at 1 to 10 uM after 24 hrs by Western blot analysis. It counts as cell-based. Particulars: MGC-803.
The test system is the same in series [22]. Briefly: Inhibition of P53 mutant in human MGC803 cells assessed as upregulation of cdk2 activity at 1 to 10 uM after 24 hrs by Western blot analysis. The settings on record: MGC-803.
Series [23] relates to MGC-803. Briefly: Cytotoxicity against human MGC803 cells assessed as cell viability at 1 to 10 uM after 48 hrs by MTT assay. It counts as functional, cell-based.

The source made the active and inactive calls. The rule behind the calls is not given here.

Take `COc1cc2nc(/C=C/c3ccc(Cl)cc3)n(CCCN(C)C)c(=O)c2cc1OC`: the IC50 in the series on HepG2 was 6.96 µM; in the series on NCI-H460 it was 7.15 µM; in the series with MGC-803 [1], 3.18 µM; in the series with A-375, more than 20 µM. In addition, the Activity in the series on MGC-803 [2] amounted to 4.89%; with MGC-803 [3], 51.79%; in the series on MGC-803 [4], 29.22%; in the series with MGC-803 [5] it was 14.1%; with MGC-803 [6], 30.4%; with MGC-803 [7] it was 19.42%. Moreover, the Activity in the series with MGC-803 [8] is given as 29.93%; in the series with MGC-803 [9], 20.25%; in the series with MGC-803 [10] it was 59.4%; in the series with MGC-803 [14], 3.5%; in series [18], “Non-toxic”. The outcome with MGC-803 [11] and in the series with MGC-803 [12] was Active. The inhibition entry in series [13], in series [15], in series [16], in [17], in series [19] and in series [20] was “Active” in each case. In addition, the inhibition result in series [22] is “Active”. Besides, the inhibition result in series [21] is “inactive”.

In the case of `COc1cc2nc(/C=C/c3ccc(F)cc3)n(CCCN(C)C)c(=O)c2cc1OC`, the IC50 in the series with HepG2, in the series on NCI-H460 and with MGC-803 [1] was more than 20 µM in each case. Further, the inhibition entry in [16] and in [17] was “inactive” in each case. For the same molecule, in the series on MGC-803 [23], the outcome was inactive.

Values taken from ChEMBL document CHEMBL3414503, “Distinct novel quinazolinone exhibits selective inhibition in MGC-803 cancer cells by dictating mutant p53 function” (Eur J Med Chem, 2015).
